Test results: ChEMBL document CHEMBL4406856, “Structure based design, synthesis and in vitro antitumour activity of tiazofurin stereoisomers with nitrogen functions at the C-2' or C-3' positions” (Eur J Med Chem, 2019)
The source made the active and inactive calls. The calls are words filed in the database; no cut-off is given here.

Assays:
[1] = system: K562; test: Induction of apoptosis in human K562 cells incubated for 24 hrs by annexin V FITC and propidium iodide staining based flow cytometry relative to control; type: functional; design: concentration or dose not given beside the values
[2] = system: K562; test: Antiproliferative activity against human K562 cells assessed as reduction in cell growth incubated for 72 hrs by MTT assay; type: functional, cell-based; conditions: K562, 72 h
Procedure, shortened: (§1)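 Colorimetric MTT assay on human tumour lines K562 (chronic myeloid leukemia), HL-60 (promyelocytic leukemia), Jurkat (T cell leukemia), Raji (Burkitt's lymphoma), HT-29 (colorectal adenocarcinoma), HeLa (cervix adenocarcinoma) and normal lung fibroblast MRC-5; cells exposed to compounds for 72 h.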

[3] = system: HL-60; test: Antiproliferative activity against human HL60 cells assessed as reduction in cell growth incubated for 72 hrs by MTT assay; type: functional, cell-based; conditions: HL-60, 72 h
Procedure, shortened: as §1, with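 “h. IC50 taken as concentration giving 50% growth inhibition versus untreated control.” for “h.”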

[4] = system: Jurkat; test: Antiproliferative activity against human Jurkat cells assessed as reduction in cell growth incubated for 72 hrs by MTT assay; type: functional, cell-based
Procedure, shortened: as §1, with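 “h. IC50 taken as concentration giving 50% growth inhibition versus untreated control.” for “h.”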

[5] = system: Raji; test: Antiproliferative activity against human Raji cells assessed as reduction in cell growth incubated for 72 hrs by MTT assay; type: functional, cell-based; procedure, shortened: as §1
[6] = system: HT-29; test: Antiproliferative activity against human HT-29 cells assessed as reduction in cell growth incubated for 72 hrs by MTT assay; type: functional, cell-based; conditions: HT-29, 72 h
Procedure, shortened: as §1, with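 “h. IC50 taken as concentration giving 50% growth inhibition versus untreated control.” for “h.”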

[7] = system: HeLa; test: Antiproliferative activity against human HeLa cells assessed as reduction in cell growth incubated for 72 hrs by MTT assay; type: functional, cell-based
Procedure, shortened: as §1, with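 “h. IC50 taken as concentration giving 50% growth inhibition versus untreated control.” for “h.”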

[8] = system: MRC5; test: Cytotoxicity against human MRC5 cells assessed as reduction in cell viability incubated for 72 hrs by MTT assay; type: cell-based; conditions: MRC5, 72 h; procedure, shortened: as §1
[9] = system: K562; test: Potency index, ratio of tiazofurin IC50 to compound IC50 for cytotoxicity against human K562 cells incubated for 72 hrs by MTT assay; type: functional
[10] = system: K562; test: Potency index, ratio of doxorubicin IC50 to compound IC50 for cytotoxicity against human K562 cells incubated for 72 hrs by MTT assay; type: functional
[11] = system: K562; test: Cell cycle arrest in human K562 cells assessed as accumulation in G2/M phase incubated for 72 hrs by propidium iodide staining based flow cytometry (reference value: 15.45%); type: functional
Procedure, shortened: (§2)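 Exponentially growing K562 cells treated for 24 or 72 h, untreated cells as control; cells stained with propidium iodide and DNA content read by flow cytometry. Phase distribution (subG1, G0/G1, S, G2/M) taken from one-parameter histograms, subG1 scored as hypodiploid, apoptotic cells.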

[12] = system: K562; test: Cell cycle arrest in human K562 cells assessed as accumulation in S phase incubated for 72 hrs by propidium iodide staining based flow cytometry (reference value: 36.05%); type: functional; procedure, shortened: as §2
[13] = system: K562; test: Cell cycle arrest in human K562 cells assessed as accumulation in G0/G1 phase incubated for 72 hrs by propidium iodide staining based flow cytometry (reference value: 45.43%); type: functional; procedure, shortened: as §2
[14] = system: K562; test: Cell cycle arrest in human K562 cells assessed as accumulation in SubG1 phase incubated for 72 hrs by propidium iodide staining based flow cytometry (reference value: 3.07%); type: functional; procedure, shortened: as §2
[15] = system: K562; test: Induction of apoptosis in human K562 cells incubated for 72 hrs by annexin V FITC and propidium iodide staining based flow cytometry relative to control; type: functional; design: concentration or dose not given beside the values
Procedure, shortened: (§3)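 K562 cells treated for 72 h, stained with Annexin V-FITC/propidium iodide and analysed by flow cytometry. Apoptotic, necrotic and live fractions scored as percent of gated cells; specific apoptosis and specific necrosis calculated from these counts.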

[16] = system: K562; test: Induction of necrosis in human K562 cells incubated for 72 hrs by annexin V FITC and propidium iodide staining based flow cytometry relative to control; type: functional; design: concentration or dose not given beside the values; procedure, shortened: as §3
[17] = system: K562; test: Induction of apoptosis in human K562 cells assessed as Bcl2 level incubated for 72 hrs by Western blot analysis (reference value: 100%); type: functional
Procedure, shortened: (§4)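 K562 cells treated for 72 h; Bcl-2, BAX, caspase 3 precursor (32 kDa), caspase 3 active subunit (18 kDa) and PARP (112 and 85 kDa) measured by Western blot and expressed as % of untreated control.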

[18] = system: K562; test: Induction of apoptosis in human K562 cells assessed as Bax level incubated for 72 hrs by Western blot analysis (reference value: 100%); type: functional; procedure, shortened: as §4
[19] = system: K562; test: Induction of apoptosis in human K562 cells assessed as 32 kDa Caspase 3 precursor level incubated for 72 hrs by Western blot analysis (reference value: 100%); type: functional; procedure, shortened: as §4
[20] = system: K562; test: Induction of apoptosis in human K562 cells assessed as 18 kDa Caspase 3 active subunit level incubated for 72 hrs by Western blot analysis (reference value: 100%); type: functional; procedure, shortened: as §4
[21] = system: K562; test: Induction of apoptosis in human K562 cells assessed as 112 kDa PARP level incubated for 72 hrs by Western blot analysis (reference value: 100%); type: functional; procedure, shortened: as §4
[22] = system: K562; test: Induction of apoptosis in human K562 cells assessed as 85 kDa PARP level incubated for 72 hrs by Western blot analysis (reference value: 100%); type: functional; procedure, shortened: as §4
[23] = system: K562; test: Induction of necrosis in human K562 cells incubated for 24 hrs by annexin V FITC and propidium iodide staining based flow cytometry relative to control; type: functional; design: concentration or dose not given beside the values
[24] = system: K562; test: Cell cycle arrest in human K562 cells assessed as accumulation in G2/M phase incubated for 24 hrs by propidium iodide staining based flow cytometry (reference value: 14.29%); type: functional; procedure, shortened: as §2
[25] = Ratio of compound IC50 to tiazofurin IC50 for cytotoxicity against human MRC5 cells incubated for 72 hrs by MTT assay; type: cell-based; conditions: read-out: Ratio IC50
[26] = system: K562; test: Cell cycle arrest in human K562 cells assessed as accumulation in S phase incubated for 24 hrs by propidium iodide staining based flow cytometry (reference value: 48.38%); type: functional; procedure, shortened: as §2
[27] = system: K562; test: Cell cycle arrest in human K562 cells assessed as accumulation in G0/G1 phase incubated for 24 hrs by propidium iodide staining based flow cytometry (reference value: 36.28%); type: functional; procedure, shortened: as §2
[28] = system: K562; test: Cell cycle arrest in human K562 cells assessed as accumulation in sub-G1 phase incubated for 24 hrs by propidium iodide staining based flow cytometry (reference value: 1.05%); type: functional; procedure, shortened: as §2
[29] = system: K562; test: Cell cycle arrest in human K562 cells assessed as decrease in cell accumulation at G2/M phase incubated for 72 hrs by propidium iodide staining based flow cytometry relative to tiazofurin; type: functional; procedure, shortened: as §2
[30] = system: K562; test: Induction of apoptosis in human K562 cells incubated for 72 hrs by annexin V FITC and propidium iodide staining based flow cytometry relative to tiazofurin; type: functional; procedure, shortened: as §3
[31] = system: K562; test: Induction of apoptosis in human K562 cells assessed as reduction in cell membrane integrity at cytotoxic IC50 incubated for 72 hrs by acridine orange and ethidium bromide double staining based fluorescence microscopy; type: functional
[32] = system: K562; test: Genotoxicity in human K562 cells assessed as increase in DNA damage at cytotoxic IC50 incubated for 72 hrs by comet assay; type: toxicity, cell-based; conditions: k562, 72 h
Procedure, shortened: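 Modified alkaline comet assay: cells set in agarose on slides, electrophoresed horizontally, stained with ethidium bromide and imaged by fluorescence microscopy. 50 comets scored per sample; mean tail moment used as the DNA-damage measure.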

Row | Compound | Activity [1] [%] | IC50 [6] [µM] | Activity [11] [%] | Activity [12] [%] | Activity [13] [%] | Activity [14] [%] | Activity [15] [%] | Activity [16] [%] | Activity [17] [%] | Activity [18] [%] | Activity [19] [%] | Activity [20] [%] | Activity [21] [%] | Activity [22] [%] | Activity [23] [%] | Activity [24] [%] | Activity [26] [%] | Activity [27] [%] | Activity [28] [%] | other results
1 | CC(=O)N[C@H]1[C@H](O)[C@@H](CO)O[C@H]1c1nc(C(N)=O)cs1 | 10.64 | > 100 | 11.66 | 36.13 | 38.86 | 13.36 | 22.85 | 7.29 | 149.59 | 141.43 | 777.09 | 59.32 | 477.15 | 534.18 | 1.23 | 17.67 | 46.93 | 33.62 | 2.11 | IC50 [2]: 0.0061 µM; IC50 [3]: 12.9 µM; IC50 [4]: > 100 µM; IC50 [5]: 2.56 µM; IC50 [7]: > 100 µM; IC50 [8]: 3.21 µM; Ratio IC50 [9]: 309; Ratio IC50 [10]: 40; selectivity ratio at 72 h [25]: 9; fold change (FC) [29]: 2 - 2.4; fold change (FC) [30]: 2
2 | COc1cccc2c1C(=O)c1c(O)c3c(c(O)c1C2=O)C[C@@](O)(C(=O)CO)C[C@@H]3O[C@H]1C[C@H](N)[C@H](O)[C@H](C)O1 [DOXORUBICIN] |  | 0.15 |  |  |  |  |  |  |  |  |  |  |  |  |  |  |  |  |  | 
3 | NC(=O)c1csc([C@@H]2O[C@H](CO)[C@@H](O)[C@H]2O)n1 [TIAZOFURIN] | -0.34 |  | 5.74 | 33.62 | 35.66 | 24.99 | 13.71 | 13.71 | 344.33 | 338.37 | 1302.79 | 89.69 | 299.68 | 214.99 | 3.76 | 7.55 | 53.16 | 37.08 | 2.22 | Activity [31]: Active; Activity [32]: Toxic
